In the library only some 2.9% were active in any assay of this set; here they are far more common.
beta cell repl – induces beta-cell replication in MIN6 cells; MIN6 cells proliferation, ATPlite luminescence, 48 h; cells starved in 0.2% serum; 100% = growth in 10% serum; 330,000 compounds, 0.29% hits; proliferation, % at 10 µM;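 active = compounds whose signal lies at least 3.5 SD above the mean of all wells on their plate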;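 note: 0% = DMSO-treated cells in low-serum medium and 100% = 10% serum control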
H9c2 TAG inh – inhibitors of triacylglycerol accumulation; H9c2 cells, Nile Red lipid (TAG) fluorescence; cells loaded with 200 µM oleic acid; inhibition, % at 12.5 µM; 230,000 compounds, 0.66% hits;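 active = pattern-corrected inhibition of lipid staining of at least 50% with the nuclear-stain viability signal not falling by more than 50%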;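 note: 0% = DMSO wells and 100% = triacsin C control wells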
NR1D1 modulator – modulates human Rev-erb alpha binding to DNA | activity, % at 10 µM | Rev-erbα–FITC-DNA binding, fluorescence polarization, 90 min | 370,000 compounds, 0.79% hits;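 active = activity above about 14%, limit read from the data; passing the limit was not always enough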;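 note: 0% = DMSO wells with 35 nM protein and 100% = DMSO wells with 750 nM protein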
Target sequence (P20393 whole entry, looked up): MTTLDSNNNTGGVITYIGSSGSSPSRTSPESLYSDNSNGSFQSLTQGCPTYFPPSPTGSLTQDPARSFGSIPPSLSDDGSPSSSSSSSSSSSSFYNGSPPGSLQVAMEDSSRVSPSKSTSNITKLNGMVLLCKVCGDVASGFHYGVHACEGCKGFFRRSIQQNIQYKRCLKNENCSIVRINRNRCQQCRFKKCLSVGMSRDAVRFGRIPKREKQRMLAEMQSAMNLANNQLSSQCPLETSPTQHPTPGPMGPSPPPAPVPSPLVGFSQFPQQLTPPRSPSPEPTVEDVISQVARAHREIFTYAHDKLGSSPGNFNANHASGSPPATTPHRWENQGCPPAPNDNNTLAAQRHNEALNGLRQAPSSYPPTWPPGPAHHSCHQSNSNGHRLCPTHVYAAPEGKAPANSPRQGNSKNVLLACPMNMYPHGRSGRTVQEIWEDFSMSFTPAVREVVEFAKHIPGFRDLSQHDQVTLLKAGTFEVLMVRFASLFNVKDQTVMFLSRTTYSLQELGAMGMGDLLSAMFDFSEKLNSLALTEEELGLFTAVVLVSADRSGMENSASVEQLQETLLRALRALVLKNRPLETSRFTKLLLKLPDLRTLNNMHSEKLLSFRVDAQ
T cruzi repl – blocks replication of Trypanosoma cruzi. T. cruzi beta-gal in NIH3T3, luminescence, 90 h. inhibition, % (no concentration beside the values). 300,000 compounds, 1.4% hits. AID 1885;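 active = mean inhibition across valid replicates above about 55%, limit read from the data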;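 note: signal also drops with host cell toxicity which is not excluded here; 0% = plate median of DMSO wells and 100% = zero luminescence signal; higher percent means less beta-gal luminescence so fewer parasites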
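Assay system: NIH/3T3 fibroblasts plus reporter T. cruzi. Amount: NIH/3T3 cells, 5,000 per well. Buffer or medium: DMEM, 2% fetal bovine serum. Doses: compound pinned at 50 nL/well, DMSO. Schedule: ≥90 h infection period, 3 h prior cell attachment. Signal: luminescent β-galactosidase signal after 60 min lysis. Read-out: parasite load inhibition, %.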
hiPSC survival – hiPSC single-cell survival enhancement; ATPlite luminescence; 100% = ROCK inhibitor wells, 0% = DMSO; survival enhancement, % at 20 µM; 360,000 compounds, 0.044% hits; AID 602274; in the data active = survival enhancement above about 18%;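 note: cells exposed to compounds for 16 hours before the ATP read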
PG9 binder – small molecules binding HIV-1 gp120 antibody PG9; 360,000 compounds, 0.43% hits; inhibition, % at 6.7 µM; TR-FRET gp120-PG9 antibody binding; AID 624416; in the data active = inhibition above about 8.5%
An asterisk follows results filed as active; / = no result shown.

SMILES	beta cell repl	H9c2 TAG inh	NR1D1 modulator	T cruzi repl	hiPSC survival	PG9 binder
CC(=O)n1cc([C@H]2C=C(C(=O)N3CCN(Cc4ccccc4)CC3)O[C@@H](OCc3ccc(CO)cc3)C2)c2ccccc21	-7	-15	5	68*	1	0
CCCC(=O)Nc1ccc2oc(-c3ccncc3)nc2c1	0	/	-1	-11	2	2
C/C(=N\NC(=O)c1nnn(-c2nonc2N)c1CN(C)c1ccccc1)c1ccccc1O	-8	/	-4	64*	1	1
O=C(NCCSc1c(-c2ccccc2)[nH]c2ccccc12)c1cc2ccccc2oc1=O	-5	4	3	-18	1	-1
COc1ccc2c(c1)c(=O)c(C(=O)c1ccc(C)cc1)cn2CC(=O)Nc1ccc(F)cc1	1	-1	17	18	4	-2
CCOC(=O)C1CCCN(C(=O)c2cccc(S(=O)(=O)N(Cc3ccccc3)c3ccccc3OC)c2)C1 (centres undefined)	-6	-2	-7	56*	-1	-1
CC(C)(C)C(=O)O/N=C(\N)COc1cccc(Cl)c1	-4	-9	9	2	3	-4
CC(C)Cn1c(=O)c2ccccc2n2c(CCC(=O)NC3CCN(Cc4ccccc4)CC3)nnc12	-2	/	-4	29	0	-2
CC[C@@H]1C=C(C(=O)O)[C@H](c2ccc(Cl)cc2)N1S(=O)(=O)c1ccc(C)cc1	-3	-11	-2	/	-1	0
CCOC(=O)Nc1ccc2c(c1)N(C(=O)CN1CCN(C)CC1)c1ccccc1S2	-4	/	-4	71*	-1	-4
NS(=O)(=O)c1ccc(CCNC(=O)c2ccc(Cl)s2)cc1	1	-7	3	1	0	2
Oc1c(C(c2ccc(Cl)cc2)N2CCCC2)cc(Cl)c2cccnc12 (centres undefined)	-6	1	5	70*	-3	0
CNC[C@@H](Cc1ccccc1)NC[C@@H](CC1CCCCC1)NCCCc1ccccc1	-8	127	-6	41	-6	1
COc1ccc2[nH]c(C)c(CCN(Cc3cccs3)C(=S)Nc3ccc(F)cc3)c2c1	-5	-13	/	55*	-2	/
O=C1NC(=S)SC1=Cc1cc(Br)ccc1O	/	-5	-3	/	2	-2
COc1ccc(NC(=S)NCc2ccc3c(c2)OCO3)cc1	1	-9	0	-7	3	-2
CCSc1nc2ccccc2n1Cc1ccccc1F	5	-8	-1	3	4	-1
Cc1ccc2nc(N(CCCN(C)C)C(=O)c3ccc4c(c3)CCCC4)sc2c1	0	/	2	44	-4	-1
COc1ccc(C2c3[nH]c4ccccc4c3CCN2Cc2cccn2-c2ncccn2)cc1C (centres undefined)	-5	8	-6	79*	-1	1
Cc1sc(NC(=O)c2ccco2)c(C(c2ccccc2)N2CCC(C)CC2)c1C (centres undefined)	-7	-7	-3	72*	2	0
Cc1cc(Br)c(Cl)cc1NC(=O)CN1C(=O)C2C3CC(c4ccccc4)C(C3)C2C1=O (centres undefined)	0	/	2	56*	3	0
O=C(c1cccs1)N1CCN(C(=O)c2cn(-c3ccccc3)nc2-c2ccccc2)CC1	-5	-11	2	/	-2	-1
C=CCC[C@H](Cc1ccc(F)cc1)C(=O)OC[C@H](Cc1c[nH]c2ccccc12)NC(=O)[C@H](CC=C)CC(=O)N(CCO)Cc1ccccc1	-6	18	1	/	2	0
COc1ccc(C)cc1S(=O)(=O)Nc1cc(Cl)ccc1Cl	-3	4	0	7	-1	-1
CN1CCN(c2ncnc3sc(-c4ccccc4)cc23)CC1	-1	/	-2	74*	-1	-3
O=C(NNc1ccc([N+](=O)[O-])cc1)Nc1ccccc1	0	-15	1	-13	0	1
CCOc1cc2nc(-c3ccc(OC)c(OC)c3)nc(NCCCN3CCOCC3)c2cc1OC	-6	56*	0	27	-2	-1
CCn1ncc(C(=O)Nc2cccc(Cl)c2)c1C	-1	/	3	-17	3	-2

Assay outcomes: PubChem, several laboratories
